Measurements: publication PMC9121347 (Bioconjugate Chemistry, 2022)

Legend:
AD (APP/PS1) mice = experiment: Dynamic microPET/CT imaging, AD mice; format: in vivo, mouse; conditions: AD (APP/PS1) vs normal (B6SJL) mice; any time point
[1] = test system: phosphorylation of Akt in hCMEC/D3 monolayers; format: cell-based, human; conditions: 100 nM, 20 min, 37 °C in DMEM, Western blot, n = 3
Summary of the method: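 hCMEC/D3 monolayers treated ± test compound (100 nM) in DMEM, 20 min, 37 °C, washed thrice with PBS, lysed in RIPA with protease/phosphatase inhibitors, protein by BCA. […] Blocked in 5% milk; anti-vinculin, Akt, p-Akt (S473) at 1:1000 overnight at 4 °C; dye-conjugated secondary at 1:2000, 1 h RT. p-AKT/AKT ratio, mean ± SD, unpaired t-test.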

Compound | difference in uptake between normal and AD groups (brain and heart) (AD (APP/PS1) mice) | phosphorylation of Akt (p-AKT/AKT ratio) [1]
CNc1ccc(-c2nc3ccc(O)cc3s2)cc1 [[^11C]PIB, N-methyl [^11C] 2-(4′-methylaminophenyl)-6-hydroxy-benzothiazole] | neither of them showed any significant difference in the uptake between normal and AD groups at any time point | 
[18F]c1ccc(-c2ccc3c(c2)[nH]c2ccncc23)cn1 [[^18F]AV1451, 7-(6-[^18F]fluoropyridin-3-yl)-5H-pyrido[4,3-b]indole] | neither of them showed any significant difference in the uptake between normal and AD groups at any time point | 
NOTA-insulin: insulin with p-SCN-Bn-NOTA linked to the lysine residue of chain B; labeling precursor |  | stimulated the phosphorylation of Akt
